Source: PubChem BioAssay
Shown are actives, neighbours in structure and some others; about 1.8% of the full set was active somewhere.
C8 TRAIL sens = sensitizes caspase-8 expressing cells to TRAIL | inhibition (viability loss, TRAIL sensitization), % at 10 µM | 360,000 compounds, 1% hits | NB7+C8 cells + TRAIL, ATPlite viability luminescence;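 active = compounds causing at least 50% loss of cell viability in the single-dose screen, relative to plate controls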
STAT3 blocker = inhibitors of IL-6 induced STAT3 signaling | U3A cells, IL-6 STAT3-luciferase reporter, luminescence; host cell line lacks STAT1 | inhibition, % at 5.5 µM | 190,000 compounds, 0.89% hits;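 active = inhibition above the mean inhibition across all screened compounds plus 3 SD, cut at about 44% in these data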;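 note: 0% = DMSO only wells and 100% = 100 µM nifuroxazide control wells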
STAT1 inh = inhibitors of IFN-gamma induced STAT1 signaling; NIH 3T3 STAT1-luciferase reporter, luminescence; inhibition, % at 5.5 µM; 200,000 compounds, 0.35% hits; AID 920;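 active = inhibition above a set limit, the mean inhibition across all tested compounds plus 3 SD, cut at about 34% in these data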;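 note: 0% = IFN-gamma with DMSO and 100% = IFN-gamma with 300 µM nifuroxazide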
PPC-1+TRAIL kill = kills PPC-1 cancer cells in the presence of TRAIL. PPC-1 cells + TRAIL, ATPLite viability luminescence. cell killing (% activity), % at 4 µM or 5 µM. 220,000 compounds, 0.41% hits;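 active = cell killing above 50% in the first pass at 4 µM, then a duplicate retest at 5 µM averaging 50% or more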;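 note: plate controls were cells with TRAIL plus DMSO for no effect and medium-only wells lacking cells for full effect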
STAT3 act = STAT3 signaling activation; U3A cells, IL-6 STAT3-luciferase reporter, luminescence; 100% = signal with IL-6 EC80 alone; activation (% of control), % at 5.6 µM; 190,000 compounds, 0.91% hits; AID 871;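 active = activation above the screen-wide mean of compound activation plus 3 SD, cut at about 130% in these data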;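 note: 0% = background luminescence of wells with medium and substrate only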
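Test system: Human STAT1-deficient U3A cells with stable STAT3-luciferase reporter | Also added: Interleukin-6, 33 ng/mL | Timing: Compound pre-incubation 1 h before IL-6, then 6 h stimulation at 37 °C | Technique: Luciferase reporter luminescence | Read-out: Percent of IL-6-only median luminescence | Benchmarks: IL-6-only wells as 100% reference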
Numbers without * were called inactive; / = no result given.

SMILES	C8 TRAIL sens	STAT3 blocker	STAT1 inh	PPC-1+TRAIL kill	STAT3 act
NC(=O)c1ccccc1NC(=O)/C=C/c1ccccc1	60*	-3	-32	41	98
Cc1ccc(C)c(N2CCN(C(=O)CCC(=O)Nc3nnc(C(F)(F)F)s3)CC2)c1	3	/	/	/	/
Cc1cc(N/N=C\c2ccccc2)nc(-c2ccccc2O)n1	56*	5	-13	34	93
O=C(C=Cc1ccccc1)CC(c1ccccc1)N1CCOCC1 (stereo not given)	16	/	/	/	/
COC(=O)c1ccc(COc2cccn3c(N(C)C(=O)CCC4CCCC4)c(C)nc23)cc1	12	/	/	/	/
C1=C(c2cccc3ccccc23)N2CCN=C2S1	-1	-54	10	7	150*
O=C(N/N=C/c1ccc(OC(=O)c2ccccc2Cl)cc1)c1ccccn1	26	/	/	/	/
COC(=O)NC1CC2C=CC1C1C=CC21 (stereo not given)	8	/	/	/	/
COc1ccc(C)c2sc(N(CCN(C)C)C(=O)/C=C/c3cccs3)nc12	-2	/	/	/	/
Nc1ccc2oc(-c3ccc4nc[nH]c4c3)nc2c1	57*	33	-28	31	75
CN1C2C=C3C(C#N)=C(N)C(C#N)(C#N)[C@H](c4c(F)cccc4F)[C@H]3C1CC2 (stereo not given in full)	0	3	0	-26	101
O=C(OCc1nc2ccccc2s1)c1ccccc1O	1	-6	-15	16	111
CN(C)C=Nc1ccc2nc3c(cc2c1)[nH]c1ccccc13	76*	/	/	/	/
COc1cccc(/C=C/C(=O)NNC(=O)c2ccco2)c1OC	63*	/	/	/	/
O=C1CN(C(=O)COc2ccc(Cl)c(Cl)c2)c2ccccc2N1	4	/	/	/	/
Cc1ccc(C(=O)Nc2nc3ccccc3n2CCN2CCCC2)cc1	39	-61	-45	5	157*
COc1cc(OC)cc(C(=O)O/N=C(\N)c2ccccn2)c1	31	/	/	10	/
N#C/C(N=Nc1ccccc1O)=N\Nc1ccccc1O	54*	/	/	/	/
Cc1ccc(-c2nc(=S)c3c(n2Cc2ccco2)CCCC3)cc1	6	-47	1	25	143*
CC1(C)N=C(N)N=C(N)N1c1ccc(Oc2ccc(Cl)cc2)c(Cl)c1	58*	/	/	/	/
CC(C)C[C@H](NC(=O)CCCn1nnc2ccccc2c1=O)C(=O)O	-24	/	/	9	/
C/C=C/c1ccc(OCCCNC2CCCC2)c(OC)c1	54*	-3	9	34	104
CCN(CC)C(=O)C1=C(C)N(CCCOC)C(=O)C(CC(=O)NCCc2ccccn2)C1 (stereo not given)	-1	/	/	/	/
Cc1ccc(S(=O)(=O)N(C)C)cc1NC(=O)CSc1nncs1	-10	/	/	/	/
CN(C(=O)COC(=O)c1cnc(Cl)c(Cl)c1)C1CCS(=O)(=O)C1 (stereo not given)	1	15	11	0	91
SMILES	C8 TRAIL sens	STAT3 blocker	STAT1 inh	PPC-1+TRAIL kill	STAT3 act
COc1ccccc1/C=C/C1(C(=O)NC2CCCC2)CC(=O)N1c1ccc(F)cc1 (stereo not given)	92*	3	11	7	100
CCOC(=O)N1CCC(Nc2c(OCC)c(=O)c2=O)CC1	4	9	-7	52*	100
Cc1nn(CC(=O)NNC(=O)c2cccc(Br)c2)c(C)c1[N+](=O)[O-]	-10	/	/	/	/
CCCCCCCNC(=O)C1(CC2CC(c3cccc(Br)c3)=NO2)CCNCC1 (stereo not given)	87*	/	/	/	/
CC(CCl)n1c(=O)c2ccccc2n1C(=O)c1ccccc1 (stereo not given)	-21	/	/	/	/
COc1cc(C(=O)NCc2cn3cccc(C)c3n2)cc(OC)c1OC	5	11	-4	3	98
Cc1cc2nc(-c3ccc(SCC(=O)Nc4ccc(S(=O)(=O)N5CCCC5)cc4)nc3)[nH]c2cc1C	72*	0	-45	63*	102
CCCn1c(C)cc(C(=O)COC(=O)c2cc(=O)[nH]c3ccccc23)c1C	57*	/	/	/	/
Cc1cccc(NC(=O)CN2CCN(C(=O)c3c(C)nn(Cc4ccccc4)c3C)CC2)c1C	1	/	/	/	/
O=[N+]([O-])c1ccc(N2CCN(Cc3ccccc3)CC2)c2c1no[n+]2[O-]	94*	/	/	/	/
CC(C)(C)OC(=O)NCc1ccc(NC(=O)c2nc[nH]c2C(=O)NCCNC(=O)c2[nH]cnc2C(=O)Nc2ccc(CNC(=O)OC(C)(C)C)cc2)cc1	88*	/	/	/	/
C=CCN1CN(S(=O)(=O)c2cccc(Cl)c2)c2nc3ccccc3nc21	-10	/	/	/	/
COc1ccc2ccc3c(c2c1)N=CC1(O3)N(C)c2ccccc2C1(C)C (stereo not given)	-7	6	22	24	96
CC1(C)CC2CC(C)(CN2C(=O)COC(=O)c2ccc(NC(=O)CC#N)cc2)C1 (stereo not given)	5	/	/	/	/
O=c1[nH]c2ccccc2nc1/C=C(\O)c1cccs1	37	-84	-51	14	169*
CC(C)c1ccc(/C=C/C(=O)O)cc1	5	/	/	13	/
